# Laboratory results from ChEMBL document CHEMBL4513216, “Probing the Open Global Health Chemical Diversity Library for Multistage-Active Starting Points for Next-Generation Antimalarials” (ACS Infect Dis, 2020).
# Experiment: Toxicity liver stage against HepG2, at 10uM
# Assay type: cell-based
# Design: test concentration 10 uM, cell line HepG2-A16-CD81EGFP
# Settings: human, HepG2-A16-CD81EGFP cells; read-out: INHIBITION
# Procedure, shortened: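 Uninfected HepG2-A16-CD81EGFP cells, 3 × 10^3 per well, 1536-well, plated on prespotted compound at 10 μM final, parasite-free screening media added to match infected plates; puromycin 10 μM positive, DMSO 0.5% negative; run in parallel with 48 h PbLuc assay at 37 °C, 5% CO2; viability by CellTiter-Glo luminescence, normalized to controls.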
row,SMILES,cytotoxicity at 10 µM [%]
1,COc1ccc(CCNC(=O)C(C)Nc2cccc(C)c2C)cc1 (stereo unspecified),-5.91
2,COc1cc(N2CCC(c3nccn3Cc3cccnc3)CC2)ncn1,-4.4
3,O=C(NCc1ccco1)c1cc[n+]([O-])cc1,3.33
4,Cc1nc(CNC(=O)N(CCCO)C2CCc3ccccc32)oc1C (stereo unspecified),-13.5
5,COc1nccc(N2CC[C@@H](N3CCCCCC3)[C@H](O)C2)c1C#N,-152
6,CCc1ccccc1OC1CN(C(=O)c2cccs2)C1,13.7
7,COc1ccc2c(c1)CN(Cc1ccco1)C(=O)CCN2,-2.59
8,Cc1noc(C)c1CN1CCO[C@H]2CN(Cc3nccn3C)C[C@H]21,2.64
9,Cc1nc[nH]c1-c1nc2cc(S(=O)(=O)N3CCCC3)ccc2n1C,-14.2
10,Cc1nc(C)c(C)c(N2C[C@@H](CN3CCCN(C)CC3)[C@@H](CO)C2)n1,-10.4
11,Cc1ccn2ncc(C(=O)N3CCCC(c4cc(C)[nH]n4)C3)c2n1 (stereo unspecified),-8.02
12,CN(C1CCCN(c2ccccn2)C1)S(C)(=O)=O (stereo unspecified),1.07
13,Cc1cc(C)nc(N2CCc3ccc(OC(F)F)cc3C2)n1,2.68
14,Cc1ccccc1C(N)c1ccncc1 (stereo unspecified),-0.871
15,CN(CCc1ccccn1)[C@@H]1CCN(c2cccc(C#N)n2)C[C@H]1O,-13.9
16,COC(CNC(=O)c1ccoc1)c1cccc(Cl)c1 (stereo unspecified),3.3
17,CN(CCOCC(F)(F)F)CC1CCN(CCO)CC1,5.68
18,Cc1nnc2n1CCN(C(C(=O)N1CCCCC1)c1ccccc1)C2 (stereo unspecified),-5.83
19,Fc1cccc(-c2nccnc2C2CCCNC2)c1 (stereo unspecified),-16.5
20,CCc1cc(CNC(=O)N2CCN(c3nc(C)c(C)s3)CC2)on1,-11.6
21,COc1ccncc1NC(=O)c1[nH]nc(C(C)C)c1Br,4.04
22,CC(C)CC(NC(=O)c1ccn(C)c(=O)c1)c1ccccc1 (stereo unspecified),-6.76
23,CCn1cnnc1C1CCN(C(=O)c2ccc3c(c2)nnn3C)CC1,10.9

row,SMILES,cytotoxicity at 10 µM [%]
1,Cc1nn(-c2ccccc2)c(C)c1-c1ccnc(N2CCC(O)CC2)n1,-1.74
2,CN(CC1(CO)CCC1)C(=O)C1CCC(=O)N(Cc2ccc(Cl)cc2)C1 (stereo unspecified),-11.2
3,COc1ccc2c(c1)CCCN2C(=O)NC1CCCCNC1=O (stereo unspecified),-139
4,Cc1nc(-c2cc(C(=O)O)co2)cs1,3.39
5,Cc1nc(C)n(C2CCCN(C(=O)CCc3cscn3)C2)n1 (stereo unspecified),6.74
6,CNC(=O)c1cn2cc(-c3cccc(Cl)c3)n(CC=C(C)C)c(=O)c2n1,-52.8
7,CCOCCC(=O)N1CCCC(c2ncc[nH]2)C1 (stereo unspecified),-9.43
8,CC(C)(C)CC(=O)NC[C@H]1OC[C@@H](NCc2ccccn2)[C@@H]1O,-5.28
9,COCC(=O)N1CC[C@@H]2O[C@@H](COCC3CCOCC3)CC[C@@H]21,0.718
10,CC(C)N1CCN(C(=O)c2ccc(Cn3ccccc3=O)o2)CC1,-13.1
11,CC(C)CCC(=O)N1CCN(C(=O)c2ccc3nccn3c2)CC1,7.42
12,CCOC(=O)c1nc(CN2CCN(C(=O)NC3CCCCC3)CC2)cs1,-3.47
13,COC(=O)C(C)(C)NC(=O)C1CC(=O)N(CC2CC2)C1 (stereo unspecified),-142
14,CCCc1nnc(C(=O)N(C)Cc2ccc(OC)cc2)o1,2.64
15,Cc1nccn1CC1CCCN1S(=O)(=O)Cc1ccc(F)cc1 (stereo unspecified),-7.69
16,Cc1occc1C(=O)N1CCO[C@H]2[C@@H](Oc3ccccn3)CC[C@@H]21,2.37
17,COCC(=O)N1CCC2(CC1)CCN(Cc1ccccn1)C2=O,1.62
18,O=C(c1cccnc1)N1CCOC(CCCc2ccccc2)C1 (stereo unspecified),7.07
19,CN(CCn1cccn1)S(=O)(=O)c1cccc(Cl)c1C#N,3.45
20,Oc1cc(-c2ccsc2)nc(C2CCN(Cc3ccncc3)CC2)n1,-7.7
21,CCCc1noc(CCC(=O)N2CCCC(n3ccnc3C)C2)n1 (stereo unspecified),-4.39
22,CN(Cc1ccc2c(c1)OCCO2)Cn1nc(C(C)(C)C)ccc1=O,-12.4
23,CN(Cc1nnc(-c2cccs2)o1)Cc1nc2c(s1)CCCC2,2.4

row,SMILES,cytotoxicity at 10 µM [%]
1,Cc1ccc(CN2CCN(C3CCC3)CC2CCO)o1 (stereo unspecified),-2.46
2,COc1cc(CN)c(OC)c2c1OCO2,-1.29
3,Cc1cccc(C)c1OCCC(=O)N1CCC(c2nncn2C)CC1,-12
4,COc1ccnc(NC(=O)c2cscn2)c1,9.72
5,CN1[C@@H](C(=O)NCC2CC2)C[C@@H]2CN(Cc3ccco3)C[C@@H]21,4.68
6,CC(C)(O)c1cc(CC2(NCc3ccco3)COC2)no1,-1.7
7,O=C(NCc1ccncc1)C1CN(c2nc3ccccc3s2)CCN1 (stereo unspecified),-105
8,CCNC(=O)c1ccc(NC(=O)N(C)Cc2cc(C)on2)c(C)c1,6.2
9,CC(O)(CCc1ccccc1)CNC(=O)c1ccc(F)cc1 (stereo unspecified),-70.3
10,CCN(CC)CCn1cc(NC2CCN(C(C)(C)C)CC2)cn1,-6.53
11,CN(C)c1ncc2c(n1)C1(CCN(CC3CC3)C1)COC2 (stereo unspecified),-12.9
12,CSC1=Nc2c(cnn2-c2cccc(Cl)c2)C2=NCCCN12,4.81
13,CCOc1nc2cnccc2n(CC(=O)NCc2ccc(C)cc2)c1=O,-0.0308
14,CC1CN(C)CCN1C(=O)NCCCn1ccnc1 (stereo unspecified),-45.5
15,Cc1nc(-c2ccc(S(=O)(=O)N3CCSC3)cc2)co1,17.2
16,CC(=O)NCCNC(=O)N(C)Cc1ccc2c(c1)OCCO2,-1.59
17,CCC(C)CNc1ccc2oc(COC)nc2c1 (stereo unspecified),-22.4
18,Cc1nnc(N2CCOC(CN(C)C)C2)c(C#N)c1C (stereo unspecified),-9.95
19,CN(C)c1cccc(C(=O)N2C[C@@H]3CC[C@H]2CN(C(=O)C2CCC2)C3)c1,-0.69
20,CCN1CCC(NC(=O)CN2CCCC2Cn2nc(C)cc2C)CC1 (stereo unspecified),-6.83
21,CCN1CCCC1Cn1ccc2ccc(C(=O)OC)cc2c1=O (stereo unspecified),-7.86
22,Cn1cc(C2COC3(CCN(C(=O)Cc4ccccc4)CC3)C2)cn1 (stereo unspecified),-108
23,O=C(NCCc1ccccn1)C1=NN(c2ccccc2)C(=O)CN1,-1.96

row,SMILES,cytotoxicity at 10 µM [%]
1,CN1CCOC(CNCc2nc(-c3ccco3)no2)C1 (stereo unspecified),3.54
2,Cc1ncoc1C(=O)N1CCc2[nH]nc(-c3ccc4c(c3)OCO4)c2C1,-143
3,Cc1ccc(-c2nnc([C@H]3CCN(C4CCC4)C3)o2)cc1,8.81
4,COc1ccc(OCCc2sc(C3(O)CCCNCC3)nc2C)cc1 (stereo unspecified),-14.9
5,CN(C)CCNC(=O)c1ccc(OC2CCN(S(C)(=O)=O)CC2)c(Cl)c1,1.33
6,Cn1cc(-c2ncnc3c2CCN(C(=O)c2cnccn2)CC3)cn1,6.93
7,Cc1ccc(=O)n(Cc2nc(C(C)OCC(C)C)no2)n1 (stereo unspecified),-3.21
8,Cc1nc(C)c(CC(=O)N2CCCN(CC3CC3)C(C(C)C)C2)c(=O)[nH]1 (stereo unspecified),-153
9,CC(C)n1c(C2CCCN(CCS(C)(=O)=O)C2)nc2ccccc21 (stereo unspecified),-10.4
10,O=C(NCC1CC1)C1CN(C(=O)Cc2cccs2)CC12CCOCC2 (stereo unspecified),4.76
11,CCO[C@H]1COC[C@@H]1NC(=O)CCc1nc(-c2ccccc2)no1,15.8
12,O=C(CCc1ccccc1Cl)NS(=O)(=O)c1ccc2c(c1)OCCO2,-6.69
13,Cn1nc(C(=O)NC2CC(C)(C)NC(C)(C)C2)cc1NC(=O)C1CC1,0.754
14,Cc1nn(C)c(Cl)c1C1CCCN1Cc1ccc(C(N)=O)cc1 (stereo unspecified),-3.69
15,CN(CCc1cn[nH]c1)Cc1nc(Cc2cccc(F)c2)no1,-1.53
16,Cc1ncsc1CCN(C)C(=O)CN1CCCCC1=O,-14.8
17,CC(Cc1cccs1)C(=O)NCc1cccc(N2CCCC2=O)c1 (stereo unspecified),2.4
18,CN1C(=O)[C@@H]2CC[C@H]1CN(C(=O)c1sccc1S(N)(=O)=O)C2,5.6
19,Cn1c(=O)c2c(n3ncnc13)NC(=O)CC2c1cccc(Br)c1 (stereo unspecified),7.83
20,O=C(c1ccc2c(c1)CCC2)N1CC[C@H](O)[C@]2(CCCO2)C1,-8.97
21,CCOCc1cc(CNC2CCCc3c2cnn3CC)ccc1OC (stereo unspecified),-11.3
22,O=S(=O)(C1CC1)N1Cc2[nH]nc(COCC3CC3)c2C1,16.4
23,CC(C)(C)c1nc(CN2CCCC(c3noc(C4CC4)n3)C2)no1 (stereo unspecified),-14.4

row,SMILES,cytotoxicity at 10 µM [%]
1,Cn1ccnc1CN1CCC2(CC1)COC2,6.81
2,Cc1nnc(NCCc2coc(-c3ccccc3)n2)c(C#N)c1C,-14.3
3,CC(C)c1nccn1CCCNC(=O)c1ccc(-c2cccnc2)nc1,-11.8
4,COc1ccc(Cl)cc1NC(=O)CCC1CCCN(Cc2ncon2)C1 (stereo unspecified),-4.18
5,O=C(CCNc1ncc2c(n1)CCN2c1ccccc1)N1CCCC1,9.5
6,COc1c(C)cnc(CN(C)C2CCCCC2)c1C,20.5
7,CNC(=O)C1CCN(Cc2cc3c(cc2O)CCC3)CC1,4.83
8,Fc1ccccc1Oc1nccnc1C1CCN(C2CCOCC2)CC1,13.9
9,O=C([C@H]1C[C@H]2OCC[C@H]2N(Cc2cccnc2)C1)N1CCCO1,-2.83
10,CN1CCCN(C(=O)NCc2ccccc2Cn2cncn2)CC1,3.58
11,CN(C)C(=O)c1cccc(NC(=O)CN2CCCCC2C2OCCO2)c1 (stereo unspecified),-6.95
12,Cc1c(-c2n[nH]c3c2CN(CC2CCOC2)CC3)cccc1C(F)(F)F (stereo unspecified),-43.2
13,CC1CCc2n[nH]c(C(=O)NCCc3ccco3)c2C1 (stereo unspecified),-6.63
14,CCOCC(=O)N1CC[C@H]2OCC[C@@]2(COc2ncccc2F)C1,-152
15,O=C(NS(=O)(=O)Cc1ccon1)c1ccsc1,-14.2
16,COc1cccc(-n2cc(CN(C)Cc3ccnc(C(C)C)n3)cn2)c1,-1.29
17,CN1CCCn2c(nc(CNC(=O)c3ccsc3)cc2=O)C1,3.09
18,CCC(CC)c1cc(CNC(=O)N2CCOC(C)C2)on1 (stereo unspecified),0.433
19,c1ccc(CN2CCC3(COCc4cnc(NCC5CC5)nc43)C2)cc1 (stereo unspecified),12.5
